# *1 amine or outer side, *2 acyl side, *3 side chain or, on linkers, in order; H or OH if unused. Where a SMILES comes first, the peptide text is derived from it. Side-chain parts run from the residue outwards. [ ]: non-standard residue; d: D form. The star is where a group is joined. Ethylenediamine = C(CN[*:2])N[*:1]; Hyp = O=C(O)[C@@H]1C[C@@H](O)CN1; Phg = N[C@H](C(=O)O)c1ccccc1; CO = O=C([*:1])[*:2]; Bn = c1ccc(C*)cc1
# Assays:
# Format in all cases: in vivo, human
# [1] = test system: Ki-67; assay: Ki-67 staining of tumour samples before and during pasireotide; details: assessed before and during treatment in four patients
# [2] = test system: BRAF-WT and NRAS-WT metastatic melanoma; assay: Antitumour activity: tumour response by RECIST 1.0; details: n=10, two patients, 95% CI 2.5 to 55.6; by CT or MRI and 18-FDG-PET
# Procedure, shortened: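 Patients with measurable RECIST 1.0 disease and ≥1 lesion suitable for 18-FDG-PET SUV measurement received the test compound SC at 300, 600, 900 and 1200 µg tid by intrapatient escalation for ≤8 weeks, optionally followed by 80 mg long-acting IM every 28 days. Investigators assessed response by RECIST 1.0 on CT/MRI on days 57, 113 and 169 and at end of treatment, and by adapted EORTC criteria on 18-FDG-PET on days 29 and 57. Efficacy set: ≥1 dose; 95% CI.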
# [3] = Pharmacokinetics of pasireotide SC in patients, non-compartmental analysis
# Procedure, shortened: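 Patients received the test compound SC at 300–1200 µg tid during the dose-escalation phase. […] was sampled on days 1 and 8 of each of the four dose-escalation cycles and monthly during follow-up. Non-compartmental analysis gave Cmax and Cmin on days 1 and 8 of each cycle, and AUC0–2h at steady state.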
# [4] = test system: patient with BRAF-WT and NRAS-WT stage IVc cutaneous melanoma; assay: Individual patient response summary: ascites and weight; details: patient number 4, after readministration of pasireotide
# [5] = test system: patients with BRAF-WT and NRAS-WT metastatic melanoma; assay: Phase I safety: adverse events
# Procedure, shortened: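 Open-label intrapatient escalation of the test compound SC at 300, 600, 900 and 1200 µg tid over an 8-week dose-escalation phase. At each visit, monitoring covered laboratory tests, ECG, vital signs, physical examination and gall bladder ultrasound, with AEs recorded in the eCRF. AEs of any relationship were tabulated by preferred term and by the dose level at which they started. Safety set: ≥1 dose plus ≥1 post-baseline safety assessment.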
# [6] = test system: IGF-1, IGF-2, IGFBP2, IGFBP3, S100B, MIA; assay: Serum secretion and melanoma response biomarkers over time; details: patients
# Procedure, shortened: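 Serum S100B, MIA, IGF-1, IGF-2, IGFBP2 and IGFBP3 were followed over time in patients receiving the test compound SC tid (300–1200 µg escalation, optionally followed by 80 mg long-acting IM every 28 days). Results were summarised descriptively.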
# [7] = dose-escalation phase, AEs started at 300 µg tid SC, safety set n=10
# [8] = dose-escalation phase, AEs started at 600 µg tid SC, safety set n=10
# [9] = dose-escalation phase, AEs started at 900 µg tid SC, safety set n=10
# [10] = dose-escalation phase, AEs started at 1200 µg tid SC, safety set n=10
# [11] = dose-escalation phase, all patients (all dose levels), safety set n=10
# [12] = overall (dose-escalation phase+follow-up phase), all patients, safety set n=10
compound,measurement,setting,value
NCCCC[C@@H]1NC(=O)[C@@H](Cc2c[nH]c3ccccc23)NC(=O)[C@H](c2ccccc2)NC(=O)[C@@H]2C[C@@H](OC(=O)NCCN)CN2C(=O)[C@H](Cc2ccccc2)NC(=O)[C@H](Cc2ccc(OCc3ccccc3)cc2)NC1=O [pasireotide] (cyclo([Hyp]([CO-Ethylenediamine])[Phg][dW]KY(Bn)F)),Tumour samples with decreases in Ki-67 staining following treatment,[1],Three of the four
same,Best overall DCR (stable disease or better),[2],20%
same,Accumulation ratio of AUC0–2h,"[3]; 300 µg three times a day SC, patients",147%
same,"AUC0–2h, Cmax and Cmin versus dose","[3]; mean plasma concentration versus time profiles on day 8, 300-1200 µg tid SC",increased with the increasing dose
same,Improvement in ascites,[4],from grade 2 to grade 1
same,Reduction in weight,[4]; ascites,from 85 kg to 63 kg
same,Tolerability in patients with BRAF-WT and NRAS-WT melanoma,[5]; authors' overall conclusion,safe and well tolerated
same,"Chills, AE regardless of study drug relationship",[5]; [7],0 n (%)
same,"Diarrhoea, AE regardless of study drug relationship",[5]; [7],4 (40) n (%)
same,"Fatigue, AE regardless of study drug relationship",[5]; [7],2 (20) n (%)
same,"Hyperglycaemia, AE regardless of study drug relationship",[5]; [7],2 (20) n (%)
same,"Hypophosphatemia, AE regardless of study drug relationship",[5]; [7],1 (10) n (%)
same,"Nausea, AE regardless of study drug relationship",[5]; [7],3 (30) n (%)
same,"Tumour pain, AE regardless of study drug relationship",[5]; [7],2 (20) n (%)
same,"Chills, AE regardless of study drug relationship",[5]; [8],1 (10) n (%)
same,"Diarrhoea, AE regardless of study drug relationship",[5]; [8],1 (10) n (%)
same,"Fatigue, AE regardless of study drug relationship",[5]; [8],0 n (%)
same,"Hyperglycaemia, AE regardless of study drug relationship",[5]; [8],0 n (%)
same,"Hypophosphatemia, AE regardless of study drug relationship",[5]; [8],1 (10) n (%)
same,"Nausea, AE regardless of study drug relationship",[5]; [8],2 (20) n (%)
same,"Tumour pain, AE regardless of study drug relationship",[5]; [8],0 n (%)
same,"Chills, AE regardless of study drug relationship",[5]; [9],1 (10) n (%)
same,"Diarrhoea, AE regardless of study drug relationship",[5]; [9],0 n (%)
same,"Fatigue, AE regardless of study drug relationship",[5]; [9],0 n (%)
same,"Hyperglycaemia, AE regardless of study drug relationship",[5]; [9],0 n (%)
same,"Hypophosphatemia, AE regardless of study drug relationship",[5]; [9],1 (10) n (%)
same,"Nausea, AE regardless of study drug relationship",[5]; [9],1 (10) n (%)
same,"Tumour pain, AE regardless of study drug relationship",[5]; [9],0 n (%)
same,"Chills, AE regardless of study drug relationship",[5]; [10],0 n (%)
same,"Diarrhoea, AE regardless of study drug relationship",[5]; [10],0 n (%)
same,"Fatigue, AE regardless of study drug relationship",[5]; [10],0 n (%)
same,"Hyperglycaemia, AE regardless of study drug relationship",[5]; [10],0 n (%)
same,"Hypophosphatemia, AE regardless of study drug relationship",[5]; [10],0 n (%)
same,"Nausea, AE regardless of study drug relationship",[5]; [10],0 n (%)
same,"Tumour pain, AE regardless of study drug relationship",[5]; [10],0 n (%)
same,"Chills, AE regardless of study drug relationship",[5]; [11],2 (20) n (%)
same,"Diarrhoea, AE regardless of study drug relationship",[5]; [11],5 (50) n (%)
same,"Fatigue, AE regardless of study drug relationship",[5]; [11],2 (20) n (%)
same,"Hyperglycaemia, AE regardless of study drug relationship",[5]; [11],2 (20) n (%)
same,"Hypophosphatemia, AE regardless of study drug relationship",[5]; [11],2 (20) n (%)
same,"Nausea, AE regardless of study drug relationship",[5]; [11],5 (50) n (%)
same,"Tumour pain, AE regardless of study drug relationship",[5]; [11],2 (20) n (%)
same,Incidence of chills (most commonly reported AEs),"[5]; dose-escalation phase, n=10",20%
same,Incidence of diarrhoea (most commonly reported AEs),"[5]; dose-escalation phase, n=10",50%
same,Incidence of fatigue (most commonly reported AEs),"[5]; dose-escalation phase, n=10",20%
same,Incidence of hyperglycaemia (most commonly reported AEs),"[5]; dose-escalation phase, n=10",20%
same,Incidence of hypophosphatemia (most commonly reported AEs),"[5]; dose-escalation phase, n=10",20%
same,Incidence of nausea (most commonly reported AEs),"[5]; dose-escalation phase, n=10",50%
same,Incidence of tumour pain (most commonly reported AEs),"[5]; dose-escalation phase, n=10",20%
same,Study drug-related AE: diarrhoea,"[5]; dose-escalation phase, n=10",50%
same,Study drug-related AE: fatigue,"[5]; dose-escalation phase, n=10",20%
same,Study drug-related AE: hyperglycaemia,"[5]; dose-escalation phase, n=10",20%
same,Study drug-related AE: nausea,"[5]; dose-escalation phase, n=10",50%
same,"Chills, AE regardless of study drug relationship",[5]; [12],2 (20) n (%)
same,"Diarrhoea, AE regardless of study drug relationship",[5]; [12],5 (50) n (%)
same,"Fatigue, AE regardless of study drug relationship",[5]; [12],3 (30) n (%)
same,"Hyperglycaemia, AE regardless of study drug relationship",[5]; [12],3 (30) n (%)
same,"Hypophosphatemia, AE regardless of study drug relationship",[5]; [12],3 (30) n (%)
same,"Nausea, AE regardless of study drug relationship",[5]; [12],5 (50) n (%)
same,"Tumour pain, AE regardless of study drug relationship",[5]; [12],2 (20) n (%)
same,"Weight decreased, AE regardless of study drug relationship",[5]; [12],2 (20) n (%)
same,Incidence of chills (most commonly reported AEs),"[5]; overall safety, n=10",20%
same,Incidence of decreased weight (most commonly reported AEs),"[5]; overall safety, n=10",20%
same,Incidence of diarrhoea (most commonly reported AEs),"[5]; overall safety, n=10",50%
same,Incidence of fatigue (most commonly reported AEs),"[5]; overall safety, n=10",30%
same,Incidence of hyperglycaemia (most commonly reported AEs),"[5]; overall safety, n=10",30%
same,Incidence of hypophosphatemia (most commonly reported AEs),"[5]; overall safety, n=10",30%
same,Incidence of nausea (most commonly reported AEs),"[5]; overall safety, n=10",50%
same,Incidence of tumour pain (most commonly reported AEs),"[5]; overall safety, n=10",20%
same,Study drug-related AE: diarrhoea,"[5]; overall safety, n=10",50%
same,Study drug-related AE: fatigue,"[5]; overall safety, n=10",20%
same,Study drug-related AE: hyperglycaemia,"[5]; overall safety, n=10",30%
same,Study drug-related AE: hypophosphatemia,"[5]; overall safety, n=10",20%
same,Study drug-related AE: nausea,"[5]; overall safety, n=10",50%
same,Study drug-related AE: weight decrease,"[5]; overall safety, n=10",20%
same,"Study drug-related AEs, patients with any","[5]; overall safety, n=10",80%
same,Grade 3 or 4 drug-related AEs,"[5]; overall safety, diarrhoea and nausea in one patient, hypophosphatemia in one patient, n=10",20%
same,Serum level of IGF-1 during treatment,[6]; over time,decrease
same,Serum level of IGF-2 during treatment,[6]; over time,decrease
same,Serum level of MIA during treatment,[6]; over time,decrease
same,Serum level of S100B during treatment,[6]; over time,decrease
same,IGFBP2 serum levels with time,[6]; serum,increase
same,IGFBP3 levels with time,[6]; serum,decrease

# — article PMC6069912 (ESMO Open, 2018)
